Screening data: PubChem, Johns Hopkins Ion Channel Center
Rows were chosen to be rich in hits. Some 3.5% of all compounds tested hit in one or more screens of this group.
MrgX1 allo act: human MrgX1 positive allosteric modulation, primary screen | MrgX1-HEK293, Fluo-4 calcium flux, FDSS; stronger effect = higher value | B-score at 10 µM | hit rate 0.63% among 310,000;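 active means plate-corrected calcium response at least 3 library SD above typical, normal starting fluorescence, not activating the receptor alone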;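 further: compound read alongside a low EC10 to EC30 dose of BAM8-22 agonist; peak minus trough fluorescence over baseline measured at the second addition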
Target sequence (Q96LB2 whole entry, looked up): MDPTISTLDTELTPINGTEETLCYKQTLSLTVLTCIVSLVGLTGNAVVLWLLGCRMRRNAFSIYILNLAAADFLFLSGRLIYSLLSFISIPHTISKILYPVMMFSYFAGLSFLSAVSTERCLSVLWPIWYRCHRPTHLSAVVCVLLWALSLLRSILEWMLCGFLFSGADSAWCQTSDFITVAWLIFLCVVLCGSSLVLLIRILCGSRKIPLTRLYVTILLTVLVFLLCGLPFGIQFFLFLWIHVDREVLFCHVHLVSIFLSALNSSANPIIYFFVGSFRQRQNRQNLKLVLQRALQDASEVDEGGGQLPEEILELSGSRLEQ
RGS4 act: RGS4 potentiation or activation. HEK293 M3R/inducible RGS4, carbachol calcium flux Fluo4; stronger effect = lower value. B-score at 10 µM. hit rate 0.92% among 310,000;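 active means B-score of the integrated calcium signal more than 4 SD below the library mean, with starting fluorescence not abnormally high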;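 further: negative B-score means reduced calcium response which marks RGS4 activation or potentiation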
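test system = M3R-expressing HEK293 line, RGS4 induced by doxycycline | probe or stimulus = carbachol at ECmax as muscarinic agonist stimulus | timing = dye loading 30 min 37 °C, buffer rest 30 min RT | signal = calcium dye Fluo4 fluorescence | evaluation = B score from integrated fluorescence ratio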
MrgX1 antag: blocks BAM8-22 activation of human MrgX1 receptor; B-score at 10 µM; MRGX1-HEK293 calcium flux, Fluo-4, BAM8-22 antagonism; stronger effect = lower value; hit rate 1.3% among 310,000;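 active means calcium-response B-score plate-corrected more than 3 library SD below zero, starting fluorescence within 5 deviations, no agonist response on first addition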;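 further: peak minus trough fluorescence over baseline after final BAM8-22 challenge near maximal dose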
RGS4 block: inhibitors of human RGS4; P49798; hit rate 0.45% among 310,000; B-score at 10 µM; HEK293 M3R/RGS4 inducible, Fluo-4 calcium flux; stronger effect = higher value; triggered by carbachol at its EC20;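 active means B-score, a plate-corrected calcium signal, over three deviations above library mean, with baseline fluorescence within five deviations of library mean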;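 further: RGS4 expression induced by doxycycline in cells with stable M3 receptor; B-score is computed from the integrated fluorescence ratio over baseline after carbachol; higher B-score means a larger calcium signal and so more RGS4 inhibition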
Target sequence (P49798 whole entry, looked up): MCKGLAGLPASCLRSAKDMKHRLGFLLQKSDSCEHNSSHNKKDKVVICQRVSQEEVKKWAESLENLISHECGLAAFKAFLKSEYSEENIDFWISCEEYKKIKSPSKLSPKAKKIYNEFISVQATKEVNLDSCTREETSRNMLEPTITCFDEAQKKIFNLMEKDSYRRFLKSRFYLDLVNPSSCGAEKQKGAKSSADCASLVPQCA
MrgX1 agonist: agonists of human MrgX1 receptor | MrgX1-HEK293 cells, Fluo-4 calcium fluorescence, agonist mode; stronger effect = higher value | B-score at 10 µM | hit rate 0.44% among 310,000 | AID 588627;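 active means calcium response B-score plate-corrected fluorescence ratio at least 3 library SD, with starting fluorescence B-score inside 5 SD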
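Assay system: MrgX1-expressing HEK293 cells / Amount: fifteen thousand cells per well / Doses: test compound in the initial addition of three / Timing: cells plated overnight, dye loaded 0.5 h 37 °C, 0.5 h room temperature / Technique: kinetic calcium dye fluorescence, Fluo-4 NW / Control set: positive and negative controls per plate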
RGS4 inh valid: RGS4 inhibitor validation; hit rate 65% among 1,700; shares compounds with RGS4 block; calcium response, % at 10 µM; HEK293 M3R/RGS4, carbachol calcium Fluo-4 fluorescence; carbachol added at its EC20; 0 = buffer wells, 100 = carbachol control; AID 492999;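 active means duplicate-averaged calcium response above the buffer-only control mean plus 5 SD of those controls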;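 further: integrated fluorescence ratio F max minus min over baseline F0; higher response in RGS4-induced cells means RGS4 inhibition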
M3R Ca ctr: counter-screen for RGS4 inhibitors: effect in non-induced cells; shares compounds with RGS4 block; AID 493000; HEK293 M3R non-induced, carbachol calcium Fluo-4; submaximal (EC20) carbachol stimulus; buffer wells 0%, carbachol control wells 100%; activity (percent), % at 10 µM; hit rate 20% among 1,900; call rule not given here;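 further: RGS4 induction absent so cells express M3R without RGS4; higher means more calcium signal and flags a non-specific hit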
RGS4 inh ctr2: second RGS4 inhibitor counter-screen in uninduced cells lacking carbachol | shares compounds with RGS4 block | hit rate 22% among 1,900 | HEK293 M3R/RGS4 non-induced, Fluo-4 calcium, no carbachol; normalised: buffer wells 0%, carbachol wells 100% | calcium response (agonist-mode artifact), % at 10 µM;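 active means duplicate-averaged calcium rise in uninduced cells above buffer wells' mean plus 5 SD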
* hit, by the source's call; i = inactive; / = no result shown.

SMILES	MrgX1 allo act	RGS4 act	MrgX1 antag	RGS4 block	MrgX1 agonist	RGS4 inh valid	M3R Ca ctr	RGS4 inh ctr2
CCn1c(-c2csc(-c3ccccc3)n2)n[nH]c1=S	i	i	i	i	i	/	/	/
O=C(Nc1ccccc1)Nc1ccc(Cl)nc1Cl	i	i	i	i	i	/	/	/
Cc1ccc(N=Cc2sc(O)c3ccccc23)c(C)c1	i	i	i	i	i	/	/	/
Cc1ccc(/C=C/C(=O)N2CC(C)CC(C)C2)o1 (stereo not given)	i	i	i	19*	i	31%*	i	i
O=c1[nH]c(O)c(C=Nc2ccc(Cl)cc2Cl)c(=O)[nH]1	/	i	/	i	/	/	/	/
CN(C)c1oc(-c2ccccc2[N+](=O)[O-])nc1C#N	i	i	i	11*	i	5.0%*	i	i
O=C1NN(c2ccccc2)C(=O)/C1=C\c1coc2ccc(O)cc2c1=O	i	i	i	7.9*	27*	30%*	i	i
CCOc1cccc(-c2c(C(=O)N/N=C/c3ccc(C)o3)nnn2-c2nonc2N)c1	i	i	i	i	i	i	i	i
CC1=NNC(=O)C1C(c1cccc(O)c1)C(C#N)C#N (stereo not given)	i	i	i	i	i	/	/	/
O=[N+]([O-])/C=C/c1cn(Cc2ccc(Cl)cc2)c2ccccc12	i	i	i	8.6*	i	24%*	i	76%*
CCCCC1=CC2=C(c3ccco3)C(=O)C(C)(OC(=O)c3ccc(OC)cc3)C(=O)C2=CN1Cc1ccccc1 (stereo not given)	i	i	-5.4*	i	i	i	i	i
CC1CCN(c2nc(-c3ccco3)c3c(c2C#N)CC(C)(C)OC3)CC1	i	i	i	i	i	i	i	15%*
COCCNC(=S)N(CCCO)Cc1cc2cc3c(cc2[nH]c1=O)OCCO3	i	i	i	i	i	i	i	i
O[C@@H](c1cc(C(F)(F)F)nc2c(C(F)(F)F)cccc12)[C@H]1CCCCN1	i	i	i	5.7*	i	26%*	i	46%*
O=C(C1=C(O)C(=O)N(Cc2ccco2)C1c1cccc([N+](=O)[O-])c1)c1ccco1 (stereo not given)	i	i	i	i	i	i	i	i
Cc1ccccc1N=C1NC(=O)/C(=C/c2cccnc2)S1	i	i	i	i	i	/	46%*	i
CCOc1cc(/C=C/c2nc3cc(C)c(C)cc3s2)ccc1OCC(=O)N1CCOCC1	i	i	i	i	i	/	/	/
Cc1cccc(NC(=O)c2sc(NC(=O)c3ccco3)c(C#N)c2C)c1C	i	i	i	i	i	/	/	/
CCCC1S/C(=N/N=C/c2cccs2)NC1=O (stereo not given)	i	i	i	i	i	/	i	i
COc1ccc(C(=O)/C=C2/C(=O)Nc3ccccc32)cc1	i	i	i	7*	i	16%*	i	i
O=C(CCCN1C(=O)S/C(=C/C=C/c2ccccc2)C1=O)Nc1ccc(C(=O)O)cc1	i	i	i	i	i	/	/	/
Cc1cc(N=Cc2cc(Br)ccc2O)no1	i	i	i	7.2*	i	7.5%*	i	i
O=C(O)c1ccccc1C(=O)c1ccc(Br)s1	i	i	i	i	i	/	/	/
CCN(C(=O)COC(=O)CCc1ccccc1)c1ccccc1	i	i	i	i	i	/	/	/
COc1ccc(OC)c(-c2nc3ccccc3nc2-c2ccccc2)c1	i	i	i	i	i	i	i	i
SMILES	MrgX1 allo act	RGS4 act	MrgX1 antag	RGS4 block	MrgX1 agonist	RGS4 inh valid	M3R Ca ctr	RGS4 inh ctr2
CCN(CC)c1ccc(/C=N/NC(=O)c2nnn(-c3nonc3N)c2-c2ccc(C)cc2)cc1	i	i	i	i	i	/	/	/
CC(C)(C)C(=O)Nc1nnc(SCC(=O)NC2CC2)s1	i	i	i	i	i	/	/	/
Cc1ccc(C)c(NC(=O)CCn2nc(C)cc2C)c1	i	i	i	i	i	/	/	/
CCOC(=O)/C(C#N)=C/c1cn(CCC(=O)O)nc1-c1ccc(Cl)cc1	i	i	i	i	i	i	i	i
COC(=O)Cc1[nH]nc2c1C1(C(=O)N(Cc3ccc(Cl)cc3)c3ccccc31)C(C#N)=C(N)O2 (stereo not given)	i	i	i	5.1*	i	6.5%*	i	i
Cc1ccc(-n2nc3c(=O)n(CC(=O)NCc4ccccc4)nc(C)c3c2C)cc1	i	i	i	i	i	i	i	i
CCN1C(=O)CS/C1=N\S(=O)(=O)c1ccc(Cl)cc1	i	i	i	i	i	/	/	/
CCCC1(c2ccccc2)NC(=O)N(CC(=O)c2[nH]c(C)c(C(=O)OCC)c2C)C1=O (stereo not given)	i	i	i	i	i	/	/	/
CC(=O)N1CCSc2ccc(S(=O)(=O)NCCc3cccc(C)c3)cc21	i	i	i	i	i	/	/	/
Cc1ccccc1NS(=O)(=O)c1cc2c3c(c1)C(C)C(=O)N3CCC2 (stereo not given)	i	i	i	i	i	/	/	/
CCCCC1=CC2=C(c3ccco3)C(=O)C(C)(OC(=O)c3ccc(OC)cc3)C(=O)C2=CN1C1CCCCC1 (stereo not given)	i	i	i	i	i	i	i	i
CC(C(=O)NCC1(c2ccccc2)CCCC1)N1CCOCC1 (stereo not given)	i	i	i	i	i	/	/	/
CCCCOc1ccc(C2OC34CCCCC3C(C#N)(C#N)C2(C#N)C(=N)O4)cc1 (stereo not given)	i	i	i	i	i	/	/	/
